Results from ChEMBL document CHEMBL4014339, “Discovery of 1,4-Benzodiazepine-2,5-dione (BZD) Derivatives as Dual Nucleotide Binding Oligomerization Domain Containing 1/2 (NOD1/NOD2) Antagonists Sensitizing Paclitaxel (PTX) To Suppress Lewis Lung Carcinoma (LLC) Growth in Vivo” (J Med Chem, 2017).

Legend:
Assay type in all cases: cell-based
[1] = target: T1, Nucleotide-binding oligomerization domain-containing protein 2 (Homo sapiens, UniProt Q9HC29); experiment: Antagonist activity at human NOD2 expressed in HEK-Blue cells assessed as inhibition of MDP-stimulated cell activation at 10 uM preincubated for 3 hrs followed by MDP addition measured after 20 hrs by SEAP reporter gene assay
T1 sequence (Q9HC29 whole entry, the tested form may be a part): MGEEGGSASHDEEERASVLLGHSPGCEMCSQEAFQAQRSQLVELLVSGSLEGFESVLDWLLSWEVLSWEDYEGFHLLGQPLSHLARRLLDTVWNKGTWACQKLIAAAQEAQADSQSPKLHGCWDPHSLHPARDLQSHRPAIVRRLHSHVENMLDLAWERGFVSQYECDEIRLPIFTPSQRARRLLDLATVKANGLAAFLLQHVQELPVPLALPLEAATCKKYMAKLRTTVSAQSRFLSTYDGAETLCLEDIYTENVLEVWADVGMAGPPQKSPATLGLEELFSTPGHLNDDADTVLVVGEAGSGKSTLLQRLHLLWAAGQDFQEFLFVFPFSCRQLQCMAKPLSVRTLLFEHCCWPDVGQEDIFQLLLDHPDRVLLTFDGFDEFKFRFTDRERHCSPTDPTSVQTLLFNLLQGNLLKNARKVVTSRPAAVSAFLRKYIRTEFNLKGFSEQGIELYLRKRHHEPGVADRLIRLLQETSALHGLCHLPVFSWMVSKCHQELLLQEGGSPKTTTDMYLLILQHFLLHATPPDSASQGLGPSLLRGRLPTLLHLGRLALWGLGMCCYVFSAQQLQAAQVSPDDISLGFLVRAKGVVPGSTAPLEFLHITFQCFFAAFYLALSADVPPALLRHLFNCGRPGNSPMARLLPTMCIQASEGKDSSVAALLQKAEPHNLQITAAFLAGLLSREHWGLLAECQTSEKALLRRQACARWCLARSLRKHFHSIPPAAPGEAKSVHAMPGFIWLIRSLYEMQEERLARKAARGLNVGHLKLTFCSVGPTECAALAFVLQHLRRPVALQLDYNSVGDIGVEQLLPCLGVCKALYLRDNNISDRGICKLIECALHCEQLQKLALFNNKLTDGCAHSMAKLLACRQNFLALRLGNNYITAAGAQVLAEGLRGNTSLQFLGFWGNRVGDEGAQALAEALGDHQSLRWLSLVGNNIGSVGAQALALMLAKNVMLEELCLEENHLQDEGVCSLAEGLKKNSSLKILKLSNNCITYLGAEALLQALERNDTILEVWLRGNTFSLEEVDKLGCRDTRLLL
Method in brief: (§1)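 HEK-Blue hNOD1 or hNOD2 cells preincubated with compound 3 h, then stimulated 20 h with C12-iE-DAP 50 ng/mL (NOD1) or MDP 100 ng/mL (NOD2); SEAP in supernatant quantified. Primary screen at 10 μM, hits repeated in triplicate; IC50 from dose-response, mean ± SD (n = 3), only for compounds reaching ≥50% inhibition at the screening concentration.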

[2] = target: T2, Nucleotide-binding oligomerization domain-containing protein 1 (Homo sapiens) (UniProt Q9Y239); experiment: Antagonist activity at human NOD1 expressed in HEK-blue cells assessed as inhibition of C12-iE-DAP-stimulated cell activation at 5 uM preincubated for 3 hrs followed by C12-iE-DAP addition measured after 20 hrs by SEAP reporter gene assay
T2 sequence (whole entry): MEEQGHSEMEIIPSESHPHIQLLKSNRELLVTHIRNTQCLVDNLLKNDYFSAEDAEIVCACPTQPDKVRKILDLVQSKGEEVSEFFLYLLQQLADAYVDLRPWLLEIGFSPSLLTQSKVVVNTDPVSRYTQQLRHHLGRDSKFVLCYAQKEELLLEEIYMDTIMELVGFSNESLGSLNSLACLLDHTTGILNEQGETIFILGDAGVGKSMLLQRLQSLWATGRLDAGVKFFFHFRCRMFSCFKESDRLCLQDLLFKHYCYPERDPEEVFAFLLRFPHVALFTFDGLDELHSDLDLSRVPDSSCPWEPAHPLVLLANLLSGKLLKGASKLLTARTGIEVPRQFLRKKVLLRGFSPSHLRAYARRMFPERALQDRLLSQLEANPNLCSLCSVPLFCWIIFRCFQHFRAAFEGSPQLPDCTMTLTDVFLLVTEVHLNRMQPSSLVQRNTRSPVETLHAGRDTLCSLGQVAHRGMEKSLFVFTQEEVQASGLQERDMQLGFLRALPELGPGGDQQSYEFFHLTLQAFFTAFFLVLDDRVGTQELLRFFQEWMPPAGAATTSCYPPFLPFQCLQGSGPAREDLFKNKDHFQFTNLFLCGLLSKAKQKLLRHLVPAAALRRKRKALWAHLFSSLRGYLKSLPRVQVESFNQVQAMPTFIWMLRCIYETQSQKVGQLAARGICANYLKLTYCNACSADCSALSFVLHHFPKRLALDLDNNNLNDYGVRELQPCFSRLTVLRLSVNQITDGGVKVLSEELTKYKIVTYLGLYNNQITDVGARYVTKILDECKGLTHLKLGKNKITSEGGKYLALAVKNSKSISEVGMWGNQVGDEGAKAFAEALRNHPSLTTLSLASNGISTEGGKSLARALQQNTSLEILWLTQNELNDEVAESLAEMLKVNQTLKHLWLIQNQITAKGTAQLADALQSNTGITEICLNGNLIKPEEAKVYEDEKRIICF

[3] = target: T2, Nucleotide-binding oligomerization domain-containing protein 1 (Homo sapiens); experiment: Antagonist activity at human NOD1 expressed in HEK-Blue cells assessed as inhibition of C12-iE-DAP-stimulated cell activation at 10 uM preincubated for 3 hrs followed by C12-iE-DAP addition measured after 20 hrs by SEAP reporter gene assay; method in brief: as §1
[4] = target: T1, Nucleotide-binding oligomerization domain-containing protein 2; experiment: Antagonist activity at human NOD2 expressed in HEK-Blue cells assessed as inhibition of MDP-stimulated cell activation at 5 uM preincubated for 3 hrs followed by MDP addition measured after 20 hrs by SEAP reporter gene assay

inhibition [1] [%]	inhibition [2] [%]	inhibition [3] [%]	inhibition [4] [%]	SMILES
1.87				COC(=O)CCC1NC(=O)c2cc(Cl)ccc2N(C)C1=O (stereo not drawn)
6.85	-5.19	1.4	9.23	COC(=O)CC[C@H]1NC(=O)c2cc(Oc3cc(N(C)C)cc(Cl)c3Cl)c(NC(=O)COCc3ccccc3)cc2NC1=O
-2.7		-3.06		COC(=O)CCC1NC(=O)c2cc(Cl)ccc2N(CC2CC2)C1=O (stereo not drawn)
	12.7	18.5		CCCCCCCCCCCCCCCCCCNC(=O)CC[C@H]1NC(=O)c2cc(Oc3cccc(N(C)C)c3)c(NC(=O)COCc3ccccc3)cc2NC1=O
	59.5		30.9	COC(=O)CC[C@H]1NC(=O)c2cc(Oc3cccc(N(C)C)c3)c(NC(=O)COCc3ccc(Cl)cc3Cl)cc2NC1=O
54.8		70.6		NC(=O)CC[C@H]1NC(=O)c2cc(Oc3cccc4ccccc34)c(NC(=O)/C=C\c3ccc(F)cc3Cl)cc2NC1=O
34.1		31.3		CCCCCCCCCN1C(=O)[C@@H](CCC(=O)OC)N(C)C(=O)c2ccc(Cl)cc21
76.6		66.4		COC(=O)CC[C@H]1NC(=O)c2cc(OC)c(NC(=O)c3ccc4ccccc4c3)cc2NC1=O
	46.1		34.5	CCCNC(=O)CC[C@@H]1NC(=O)c2cc(Oc3cccc(N(C)C)c3)c(NC(=O)COCc3ccccc3)cc2NC1=O
28.9		38		COC(=O)CC[C@H]1NC(=O)c2cc(Cl)ccc2NC1=O
60.8		76.5		CCCCN(CCCC)c1cc2c(cc1NC(=O)/C=C/c1ccc(F)cc1Cl)NC(=O)[C@@H](CCC(=O)OC)NC2=O
	38		31.6	CN(C)c1cccc(Oc2cc3c(cc2NC(=O)COCc2ccc(C(F)(F)F)cc2)NC(=O)CNC3=O)c1
34.2		37.9		COC(=O)CC[C@H]1NC(=O)c2cc(Oc3cccc4ccccc34)c(NC(=O)/C=C\c3ccc(F)cc3Cl)cc2NC1=O
30.9		54.8		CCCCCCCCCN1C(=O)[C@@H](CCC(=O)NCc2cccnc2)N(C)C(=O)c2ccc(Cl)cc21
91.9		82.1		C=CC(=O)Nc1cc2c(cc1Oc1cccc(N(C)C)c1)C(=O)N[C@H](CCC(=O)OC)C(=O)N2
	42.4		29.8	COC(=O)CC[C@H]1NC(=O)c2cc(Oc3ccccc3)c(NC(=O)COCc3ccc(C(F)(F)F)cc3)cc2NC1=O
-5.32				COC(=O)CC[C@H]1NC(=O)c2cc(OC)c(NC(=O)c3cc(C(F)(F)F)cc(C(F)(F)F)c3)cc2NC1=O
17.8		29.7		CCCCCCCCCN1C(=O)[C@@H](CCC(=O)N2CCOCC2)N(C)C(=O)c2ccc(Cl)cc21
	48.1		38.6	COC(=O)CC[C@H]1NC(=O)c2cc(Oc3cccc(N(C)C)c3)c(NC(=O)COCc3ccsc3)cc2NC1=O
1.94				CCN(CC)C(=O)CC[C@H]1NC(=O)c2cc(Oc3cccc4ccccc34)c(NC(=O)/C=C\c3ccc(F)cc3Cl)cc2NC1=O
29.5		22		CCCCCCCCCN1C(=O)[C@@H](CCC(N)=O)N(C)C(=O)c2ccc(Cl)cc21
54.4		73.8		COC(=O)CC[C@H]1NC(=O)c2cc(Oc3ccc(C)c(C)c3)c(NC(=O)COCc3ccccc3)cc2NC1=O
28.7		41.6		NC(=O)CC[C@H]1NC(=O)c2cc(Oc3cccc4ccccc34)c(NC(=O)C3CC3)cc2NC1=O
-3.92		7.37		CCCCCCCCCCCCNCC(=O)Nc1cc2c(cc1Oc1cccc(N(C)C)c1)C(=O)N[C@H](CCC(=O)OC)C(=O)N2
	21.7		38.8	CN1CCN(C(=O)CC[C@H]2NC(=O)c3cc(Oc4cccc(N(C)C)c4)c(NC(=O)COCc4ccccc4)cc3NC2=O)CC1
1.38		-8.85		CCN(CC)C(=O)CC[C@@H]1C(=O)N(CC2CC2)c2cc(Cl)ccc2C(=O)N1C

inhibition [1] [%]	inhibition [2] [%]	inhibition [3] [%]	inhibition [4] [%]	SMILES
-0.3		6.34		COC(=O)CC[C@H]1NC(=O)c2cc(Oc3cccc4ccccc34)c(NC(=O)C3CC3)cc2NC1=O
50.9		13		COC(=O)CC[C@H]1NC(=O)c2cc(N3CCOCC3)c(NC(=O)Cc3ccccc3)cc2NC1=O
	22.2		18	COC(=O)CC[C@H]1NC(=O)c2cc(Oc3cccc(N(C)C)c3)c(NC(=O)CCCc3ccccc3)cc2NC1=O
	29.3		10.3	COC(=O)CC[C@@H]1NC(=O)c2cc(Oc3cccc(N(C)C)c3)c(NC(=O)COCc3ccc(F)cc3Cl)cc2NC1=O
		-7.62		CCN(CC)C(=O)CC[C@@H]1C(=O)N(CCC(C)C)c2cc(Cl)ccc2C(=O)N1C
27.7		17		CCCCCCCCCN1C(=O)[C@@H](CCC(=O)N[C@@H](C)C(N)=O)N(C)C(=O)c2ccc(Cl)cc21
1.25		-7.88		CCCCCCCNC(=O)CC[C@H]1NC(=O)c2cc(Cl)ccc2NC1=O
7.9		-0.69		CCCCCCCCCCCCNC(=O)CC[C@H]1NC(=O)c2cc(N3CCOCC3)c(NC(=O)C3CC3)cc2NC1=O
	34.9		24.8	COC(=O)CC[C@H]1NC(=O)c2cc(Oc3cccc(N(C)C)c3)c(NC(=O)COCc3ccoc3)cc2NC1=O
	43.3		38.5	C=CCOCC(=O)Nc1cc2c(cc1Oc1cccc(N(C)C)c1)C(=O)N[C@H](CCC(=O)OC)C(=O)N2
	36		45.5	COC(=O)CC[C@H]1NC(=O)c2cc(Oc3cccc(N(C)C)c3)c(NC(=O)COCc3ccc(Cl)c(Cl)c3)cc2NC1=O
-4.24		-9.9		COC(=O)CC[C@H]1NC(=O)c2cc(Oc3ccc(C)c(C)c3)c(NC(=O)C3CC3)cc2NC1=O
27.1		22.6		O=C(CC[C@H]1NC(=O)c2cc(N3CCOCC3)c(NC(=O)C3CC3)cc2NC1=O)NC1CCCc2ccccc21 (stereo partly drawn)
23.8	-5.97		20.9	COC(=O)CC[C@H]1NC(=O)c2cc(Oc3cccc(N(C)C)c3)c(NC(=O)COCc3ccccc3Cl)cc2NC1=O
-7.93		-6.29		CCCCN(CCCC)c1cc2c(cc1NC(C)=O)NC(=O)[C@@H](CCC(=O)OC)NC2=O
	33.4		42.2	CN(C)c1cccc(Oc2cc3c(cc2NC(=O)COCc2ccccc2)NC(=O)[C@@H](CCC(=O)N2CCNCC2)NC3=O)c1
27		6.82		COC(=O)CC[C@H]1NC(=O)c2cc(N3CCOCC3)c(NC(=O)C3CC3)cc2NC1=O
21.5		-0.11		CCN(CC)C(=O)CC[C@H]1NC(=O)c2cc(Cl)ccc2NC1=O
-2.7		2.54		CCCCCCCCCCN1C(=O)C(CCC(=O)OC)NC(=O)c2cc(Cl)ccc21 (stereo not drawn)
3.93				CN(C)c1cccc(Oc2cc3c(cc2NC(=O)COCc2ccccc2)NC(=O)[C@@H](CCC(N)=O)NC3=O)c1
-7.53				CCN(CC)C(=O)CC[C@@H]1C(=O)Nc2cc(Cl)ccc2C(=O)N1C
-2.95				O=C(CC[C@H]1NC(=O)c2cc(N3CCOCC3)c(NC(=O)C3CC3)cc2NC1=O)NCCC1=CCCCC1
7.76		3.86		O=C(O)CC[C@H]1NC(=O)c2cc(Oc3cccc4ccccc34)c(NC(=O)/C=C\c3ccc(F)cc3Cl)cc2NC1=O
0.22		-9.85		COC(=O)CC[C@H]1NC(=O)c2cc(Oc3ccccc3)c(NC(=O)Nc3ccc(F)cc3)cc2NC1=O
-1.87				COC(=O)CC[C@@H]1C(=O)Nc2cc(Cl)ccc2C(=O)N1C
-3.78				Cc1ccc(Oc2cc3c(cc2NC(=O)C2CC2)NC(=O)[C@@H](CCC(=O)O)NC3=O)cc1C
